In brackets after ≈: the same amount, converted by molar mass. Values belong to the compound of their own block, whether it stands above or below them.
Columns and labels:
[1] = biological target: Potassium voltage-gated channel subfamily A member 5 (Homo sapiens, UniProt P22460); assay: Inhibition of human Kv1.5 expressed in CHO cells by patch-clamp technique; assay type: cell-based
Method in brief: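 Human Kv1.5 stably expressed in CHO cells. IC50 was determined by automated patch clamp on the IonWorks platform.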

[2] = Aqueous solubility at pH 7.4 by direct UV method; assay type: physicochemical; details: aqueous medium
Method in brief: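 Solubility measured in pH 7.4 buffer with direct UV read-out.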

[3] = Metabolic stability in human liver microsomes assessed as half life; assay type: ADME, Microsome
Method in brief: (§1)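 Test compound at 1 μM incubated with 1 mg/mL male beagle dog or male human liver microsomal protein. Half-life was determined from compound loss.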

CYP3A4 = CYP3A4 (Homo sapiens, UniProt P08684); assay: Inhibition of CYP3A4 at 3 uM by fluorescent method; assay type: ADME
Sequence of CYP3A4 (P08684 whole entry): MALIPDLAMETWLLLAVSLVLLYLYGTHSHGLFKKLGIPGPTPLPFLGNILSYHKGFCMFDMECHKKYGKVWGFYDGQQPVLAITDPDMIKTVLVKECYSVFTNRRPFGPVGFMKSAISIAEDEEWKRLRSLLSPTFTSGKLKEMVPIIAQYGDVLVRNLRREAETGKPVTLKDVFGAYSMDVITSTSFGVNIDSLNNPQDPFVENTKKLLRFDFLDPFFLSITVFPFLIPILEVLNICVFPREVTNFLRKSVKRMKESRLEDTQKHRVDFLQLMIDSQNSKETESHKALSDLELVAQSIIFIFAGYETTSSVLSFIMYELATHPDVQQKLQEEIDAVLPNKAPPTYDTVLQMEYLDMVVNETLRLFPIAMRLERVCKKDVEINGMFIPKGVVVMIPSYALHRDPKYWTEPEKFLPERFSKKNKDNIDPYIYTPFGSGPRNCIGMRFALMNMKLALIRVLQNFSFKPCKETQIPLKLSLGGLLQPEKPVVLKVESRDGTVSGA
Method in brief: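 CYP3A4 inhibition measured by a fluorescent method.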

[4] = biological target: Voltage-gated inwardly rectifying potassium channel KCNH2 (Homo sapiens, UniProt Q12809); assay: Inhibition of human ERG by patch-clamp technique
Sequence of Voltage-gated inwardly rectifying potassium channel KCNH2 (Q12809 whole entry): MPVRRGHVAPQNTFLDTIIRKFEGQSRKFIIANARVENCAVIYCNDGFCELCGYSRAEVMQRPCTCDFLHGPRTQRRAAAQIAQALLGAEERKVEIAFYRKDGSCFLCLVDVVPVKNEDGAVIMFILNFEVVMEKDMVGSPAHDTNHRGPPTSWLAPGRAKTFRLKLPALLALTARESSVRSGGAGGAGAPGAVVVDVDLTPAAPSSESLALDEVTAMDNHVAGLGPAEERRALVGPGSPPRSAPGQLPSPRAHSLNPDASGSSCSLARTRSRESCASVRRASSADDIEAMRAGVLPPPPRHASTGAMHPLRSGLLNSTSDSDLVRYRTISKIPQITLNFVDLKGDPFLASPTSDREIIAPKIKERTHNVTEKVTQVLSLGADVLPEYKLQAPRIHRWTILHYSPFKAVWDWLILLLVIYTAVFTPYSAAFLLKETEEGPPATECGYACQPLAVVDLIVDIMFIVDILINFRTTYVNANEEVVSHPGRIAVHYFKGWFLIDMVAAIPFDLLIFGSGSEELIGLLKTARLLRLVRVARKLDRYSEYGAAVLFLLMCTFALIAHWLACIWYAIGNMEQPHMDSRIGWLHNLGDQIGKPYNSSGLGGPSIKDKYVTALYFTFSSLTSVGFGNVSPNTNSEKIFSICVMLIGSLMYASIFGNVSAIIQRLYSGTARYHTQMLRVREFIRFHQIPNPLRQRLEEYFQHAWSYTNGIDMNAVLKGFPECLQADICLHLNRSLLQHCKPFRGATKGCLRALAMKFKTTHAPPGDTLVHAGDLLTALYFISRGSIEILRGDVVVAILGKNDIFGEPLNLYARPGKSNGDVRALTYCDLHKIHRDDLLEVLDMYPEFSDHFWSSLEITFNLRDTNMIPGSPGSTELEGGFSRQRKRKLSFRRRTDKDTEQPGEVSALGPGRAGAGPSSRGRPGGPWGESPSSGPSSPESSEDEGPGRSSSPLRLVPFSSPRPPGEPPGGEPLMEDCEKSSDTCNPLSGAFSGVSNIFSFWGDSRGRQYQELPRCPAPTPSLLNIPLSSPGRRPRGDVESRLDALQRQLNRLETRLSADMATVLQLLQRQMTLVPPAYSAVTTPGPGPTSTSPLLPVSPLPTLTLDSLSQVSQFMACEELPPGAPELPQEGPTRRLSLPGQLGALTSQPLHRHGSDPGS

[5] = biological target: Sodium channel protein type 5 subunit alpha (Homo sapiens, UniProt Q14524); assay: Inhibition of Nav1.5 expressed in CHO cells by patch-clamp technique; assay type: cell-based
Method in brief: (§2)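 Electrophysiology IC50 measured in stably transfected cell lines: CHO for Nav1.5, Kv1.1, Kv1.3 and Kv4.3, and HEK for Cav1.3 and Cav1.2.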

[6] = Plasma clearance in Beagle dog at 3 mg/kg, iv; assay type: ADME, organism-based, Canis lupus familiaris; design: dose 3 mg/kg, route intravenous
Method in brief: (§3)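 Male beagles; single 30 min intravenous infusion at 3 mg/kg. Plasma clearance, steady-state volume of distribution, elimination half-life and AUC were derived from the plasma concentration–time profile.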

[7] = biological target: Voltage-dependent L-type calcium channel subunit alpha-1D (Homo sapiens, UniProt Q01668); assay: Inhibition of Cav1.3 expressed in HEK cells by patch-clamp technique
[8] = AUC in Beagle dog at 3 mg/kg, po; assay type: ADME, organism-based, Canis lupus familiaris; design: dose 3 mg/kg, route oral; details: plasma
Method in brief: (§4)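 Male beagles dosed orally at 3 mg/kg. Cmax, Tmax, half-life and AUC were taken from plasma levels.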

Cytochrome P450 2C9 = Cytochrome P450 2C9 (Homo sapiens, UniProt P11712); assay: Inhibition of CYP2C9 in human liver microsomes; assay type: ADME, Microsome
Method in brief: (§5)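 Reversible inhibition assayed in human liver microsomes at 0.2 mg/mL protein with probe substrates. CYP3A4 used 2.5 μM midazolam and, separately, 50 μM testosterone. CYP2D6 used 10 μM bufuralol. CYP2C9 used 10 μM diclofenac. IC50 was determined.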

[9] = Metabolic stability in Beagle dog liver microsomes assessed as half life; assay type: ADME, Canis lupus familiaris, Microsome; method in brief: as §1
[10] = biological target: Potassium voltage-gated channel subfamily A member 3 (Homo sapiens, UniProt P22001); assay: Inhibition of Kv1.3 expressed in CHO cells by patch-clamp technique; assay type: cell-based; method in brief: as §2
Cytochrome P450 2D6 = Cytochrome P450 2D6 (Homo sapiens, UniProt P10635); assay: Inhibition of CYP2D6 in human liver microsomes; assay type: ADME, Microsome; method in brief: as §5
Canis familiaris [11] = assay: Plasma concentration in Beagle dog at 6.3 mg/kg, iv; assay type: ADME, organism-based, Canis lupus familiaris; design: dose 6.3 mg/kg, route intravenous; details: in vivo
[12] = Half life in Beagle dog at 3 mg/kg, po; assay type: ADME, organism-based, Canis lupus familiaris; design: dose 3 mg/kg, route oral; details: in vivo; method in brief: as §4
[13] = biological target: Voltage-dependent L-type calcium channel subunit alpha-1C (Homo sapiens, UniProt Q13936); assay: Inhibition of Cav1.2 expressed in HEK cells by patch-clamp technique
Sequence of Voltage-dependent L-type calcium channel subunit alpha-1C (Q13936 whole entry): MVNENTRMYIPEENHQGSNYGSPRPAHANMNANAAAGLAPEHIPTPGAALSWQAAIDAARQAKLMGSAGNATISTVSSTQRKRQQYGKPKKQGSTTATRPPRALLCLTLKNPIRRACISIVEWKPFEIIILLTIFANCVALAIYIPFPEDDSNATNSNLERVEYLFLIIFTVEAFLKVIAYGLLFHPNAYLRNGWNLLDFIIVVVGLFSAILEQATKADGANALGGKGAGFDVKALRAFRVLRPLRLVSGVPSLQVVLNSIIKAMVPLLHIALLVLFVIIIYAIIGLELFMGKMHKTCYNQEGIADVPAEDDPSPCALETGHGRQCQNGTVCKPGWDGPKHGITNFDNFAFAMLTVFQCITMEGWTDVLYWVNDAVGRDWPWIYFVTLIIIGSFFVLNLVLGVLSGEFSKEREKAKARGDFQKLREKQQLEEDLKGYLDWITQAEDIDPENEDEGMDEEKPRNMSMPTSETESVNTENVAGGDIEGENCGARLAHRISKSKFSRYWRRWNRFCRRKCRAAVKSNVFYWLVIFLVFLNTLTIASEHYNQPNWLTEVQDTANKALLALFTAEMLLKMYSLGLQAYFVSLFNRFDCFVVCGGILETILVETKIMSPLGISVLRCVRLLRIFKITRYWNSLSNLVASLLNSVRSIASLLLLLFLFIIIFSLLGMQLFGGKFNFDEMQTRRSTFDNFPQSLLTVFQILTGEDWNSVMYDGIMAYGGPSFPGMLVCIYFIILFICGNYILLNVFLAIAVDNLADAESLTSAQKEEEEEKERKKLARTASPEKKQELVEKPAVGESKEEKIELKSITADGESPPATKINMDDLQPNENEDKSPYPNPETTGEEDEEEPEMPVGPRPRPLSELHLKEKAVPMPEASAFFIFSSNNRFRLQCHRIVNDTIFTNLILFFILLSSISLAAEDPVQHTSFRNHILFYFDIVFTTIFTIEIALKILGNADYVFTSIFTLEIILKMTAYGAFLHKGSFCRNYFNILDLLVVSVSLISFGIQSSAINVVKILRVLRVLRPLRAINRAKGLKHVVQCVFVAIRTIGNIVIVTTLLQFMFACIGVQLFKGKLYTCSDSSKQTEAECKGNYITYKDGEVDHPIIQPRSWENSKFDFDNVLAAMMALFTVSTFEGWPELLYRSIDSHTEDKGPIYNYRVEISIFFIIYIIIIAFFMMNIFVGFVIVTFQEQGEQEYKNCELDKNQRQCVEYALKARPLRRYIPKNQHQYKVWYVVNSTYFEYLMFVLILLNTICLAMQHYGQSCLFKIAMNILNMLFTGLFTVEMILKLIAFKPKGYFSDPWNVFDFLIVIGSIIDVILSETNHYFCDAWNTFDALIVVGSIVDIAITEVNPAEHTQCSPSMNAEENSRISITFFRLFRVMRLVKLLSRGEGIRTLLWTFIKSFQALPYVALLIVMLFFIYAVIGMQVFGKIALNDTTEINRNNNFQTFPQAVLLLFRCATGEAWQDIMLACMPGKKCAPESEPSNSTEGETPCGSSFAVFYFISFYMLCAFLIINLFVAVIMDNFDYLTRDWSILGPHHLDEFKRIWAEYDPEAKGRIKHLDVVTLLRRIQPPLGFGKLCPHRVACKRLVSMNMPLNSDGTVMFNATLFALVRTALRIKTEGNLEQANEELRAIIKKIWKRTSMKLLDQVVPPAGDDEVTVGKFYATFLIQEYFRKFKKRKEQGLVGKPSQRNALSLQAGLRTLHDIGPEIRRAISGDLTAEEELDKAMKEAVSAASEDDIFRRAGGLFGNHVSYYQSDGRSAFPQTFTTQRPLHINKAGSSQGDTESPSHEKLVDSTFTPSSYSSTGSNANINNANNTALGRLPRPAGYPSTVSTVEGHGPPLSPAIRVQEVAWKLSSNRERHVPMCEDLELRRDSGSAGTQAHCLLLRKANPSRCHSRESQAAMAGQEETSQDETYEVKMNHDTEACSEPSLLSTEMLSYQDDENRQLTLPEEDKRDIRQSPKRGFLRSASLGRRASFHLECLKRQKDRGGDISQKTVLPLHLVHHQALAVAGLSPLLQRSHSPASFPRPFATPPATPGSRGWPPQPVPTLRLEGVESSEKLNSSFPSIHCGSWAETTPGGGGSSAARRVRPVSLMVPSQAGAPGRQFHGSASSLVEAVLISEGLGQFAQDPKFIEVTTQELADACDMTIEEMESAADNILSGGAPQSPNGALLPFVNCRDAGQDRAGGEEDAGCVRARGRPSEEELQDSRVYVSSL

[14] = Tmax in Beagle dog at 3 mg/kg, po; assay type: ADME, organism-based, Canis lupus familiaris; design: dose 3 mg/kg, route oral; details: in vivo; method in brief: as §4
[15] = Oral bioavailability in Beagle dog at 3 mg/kg; assay type: ADME, organism-based, Canis lupus familiaris; details: in vivo; method in brief: as §4
[16] = Permeability from apical to basolateral side in human Caco-2 cells at pH 7.4; assay type: ADME, cell-based; details: Caco-2, pH 7.4, read-out: permeability
Method in brief: (§6)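 Caco-2 monolayers at pH 7.4. Bidirectional transport was measured from apical to basolateral and from basolateral to apical. Apparent permeability was reported in cm/s.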

Canis familiaris [17] = assay: Antiarrhythmic activity in Beagle dog atrial/ventricular tachypacing model assessed as decrease in total atrial fibrillation at 3 mg/kg, po; assay type: functional, Canis lupus familiaris, Heart; design: scale not given: the % may be the effect or the level left
[18] = Permeability from basolateral to apical side in human Caco-2 cells at pH 7.4; assay type: ADME, cell-based; details: Caco-2, pH 7.4, read-out: permeability; method in brief: as §6
[19] = biological target: T1, A-type voltage-gated potassium channel KCND3 (Homo sapiens, UniProt Q9UK17); assay: Inhibition of Kv4.3 expressed in CHO cells by patch-clamp technique; assay type: cell-based; method in brief: as §2
T1 sequence (Q9UK17 whole entry): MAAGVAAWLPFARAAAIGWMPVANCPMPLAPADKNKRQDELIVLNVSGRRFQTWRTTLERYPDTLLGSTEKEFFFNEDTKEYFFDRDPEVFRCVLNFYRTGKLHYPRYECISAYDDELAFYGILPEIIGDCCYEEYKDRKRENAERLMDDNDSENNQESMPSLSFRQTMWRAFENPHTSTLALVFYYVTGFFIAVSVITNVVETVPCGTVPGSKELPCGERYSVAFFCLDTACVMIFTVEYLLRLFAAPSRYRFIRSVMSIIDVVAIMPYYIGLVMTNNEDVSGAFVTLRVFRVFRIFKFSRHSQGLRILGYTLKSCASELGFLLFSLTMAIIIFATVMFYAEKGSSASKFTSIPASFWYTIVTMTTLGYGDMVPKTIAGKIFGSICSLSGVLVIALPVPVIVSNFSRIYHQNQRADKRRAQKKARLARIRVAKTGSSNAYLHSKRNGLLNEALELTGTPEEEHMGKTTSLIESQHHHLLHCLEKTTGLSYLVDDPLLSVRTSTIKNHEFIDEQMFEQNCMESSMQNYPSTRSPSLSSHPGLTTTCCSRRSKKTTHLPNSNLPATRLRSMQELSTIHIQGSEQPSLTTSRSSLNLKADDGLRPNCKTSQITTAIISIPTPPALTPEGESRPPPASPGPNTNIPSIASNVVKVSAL

Canis familiaris [20] = assay: Plasma concentration in Beagle dog at 1.9 mg/kg, iv; assay type: ADME, organism-based, Canis lupus familiaris; design: dose 1.9 mg/kg, route intravenous; details: in vivo
Canis familiaris [21] = species: Canis familiaris; assay: Antiarrhythmic activity in Beagle dog prolongation of atrial effective refractory period at steady state plasma concentrations of 23 uM; assay type: functional, Canis lupus familiaris, Heart
Canis familiaris [22] = species: Canis familiaris; assay: Antiarrhythmic activity in Beagle dog prolongation of atrial effective refractory period at steady state plasma concentrations of 4.6 uM; assay type: functional, Canis lupus familiaris, Heart
Cytochrome P450 3A4 = Cytochrome P450 3A4 (Homo sapiens, UniProt P08684); assay: Inhibition of CYP3A4 in human liver microsomes; assay type: ADME, Microsome; method in brief: as §5
Sequence of Cytochrome P450 3A4 (P08684 whole entry): as the sequence (P08684 whole entry) above

[23] = Cmax in Beagle dog at 3 mg/kg, po; assay type: ADME, organism-based, Canis lupus familiaris; design: dose 3 mg/kg, route oral; details: in vivo; method in brief: as §4
[24] = Half life in Beagle dog at 3 mg/kg, iv; assay type: ADME, organism-based, Canis lupus familiaris; design: dose 3 mg/kg, route intravenous; details: in vivo; method in brief: as §3
[25] = Volume of distribution at steady state in Beagle dog at 3 mg/kg, iv; assay type: ADME, organism-based, Canis lupus familiaris; design: dose 3 mg/kg, route intravenous; details: in vivo, read-out: Vdss; method in brief: as §3
[26] = biological target: Potassium voltage-gated channel subfamily A member 1 (Homo sapiens, UniProt Q09470); assay: Inhibition of Kv1.1 expressed in CHO cells by patch-clamp technique; assay type: cell-based; method in brief: as §2
Sequence of Potassium voltage-gated channel subfamily A member 1 (Q09470 whole entry): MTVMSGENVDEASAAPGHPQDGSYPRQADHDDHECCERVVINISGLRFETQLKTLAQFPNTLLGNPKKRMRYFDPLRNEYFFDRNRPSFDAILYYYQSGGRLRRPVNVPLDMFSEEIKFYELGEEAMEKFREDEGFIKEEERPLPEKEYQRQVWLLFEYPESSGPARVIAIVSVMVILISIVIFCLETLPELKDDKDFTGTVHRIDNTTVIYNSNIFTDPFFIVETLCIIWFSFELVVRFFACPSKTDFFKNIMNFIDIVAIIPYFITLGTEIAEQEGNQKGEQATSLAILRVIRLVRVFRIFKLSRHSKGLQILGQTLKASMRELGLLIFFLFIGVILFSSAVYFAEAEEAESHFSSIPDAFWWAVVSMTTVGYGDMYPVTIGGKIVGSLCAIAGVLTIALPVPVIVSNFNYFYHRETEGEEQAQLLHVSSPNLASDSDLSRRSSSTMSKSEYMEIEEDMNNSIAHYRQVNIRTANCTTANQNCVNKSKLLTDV

Canis familiaris [27] = assay: Antiarrhythmic activity in Beagle dog atrial/ventricular tachypacing model assessed as decrease in atrial fibrillation at 3 mg/kg, po; assay type: functional, Canis lupus familiaris, Heart; design: scale not given: the % may be the effect or the level left
[28] = AUC in Beagle dog at 3 mg/kg, iv; assay type: ADME, organism-based, Canis lupus familiaris; design: dose 3 mg/kg, route intravenous; details: plasma; method in brief: as §3
Canis familiaris [29] = assay: Antiarrhythmic activity in Beagle dog atrial/ventricular tachypacing model assessed as decrease in atrial fibrillation at 3 mg/kg, po after 5 to 10 mins; assay type: functional, Canis lupus familiaris, Heart; design: scale not given: the % may be the effect or the level left
[30] = Protein binding in Beagle dog plasma by equilibrium dialysis; assay type: ADME, cell-free, Canis lupus familiaris; details: read-out: PPB (converted)
Method in brief: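 Tritium-labelled compound at 500 ng/mL in male beagle dog or male human plasma. Bound fraction was determined by equilibrium dialysis.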

Sequence of Potassium voltage-gated channel subfamily A member 5 (P22460 whole entry): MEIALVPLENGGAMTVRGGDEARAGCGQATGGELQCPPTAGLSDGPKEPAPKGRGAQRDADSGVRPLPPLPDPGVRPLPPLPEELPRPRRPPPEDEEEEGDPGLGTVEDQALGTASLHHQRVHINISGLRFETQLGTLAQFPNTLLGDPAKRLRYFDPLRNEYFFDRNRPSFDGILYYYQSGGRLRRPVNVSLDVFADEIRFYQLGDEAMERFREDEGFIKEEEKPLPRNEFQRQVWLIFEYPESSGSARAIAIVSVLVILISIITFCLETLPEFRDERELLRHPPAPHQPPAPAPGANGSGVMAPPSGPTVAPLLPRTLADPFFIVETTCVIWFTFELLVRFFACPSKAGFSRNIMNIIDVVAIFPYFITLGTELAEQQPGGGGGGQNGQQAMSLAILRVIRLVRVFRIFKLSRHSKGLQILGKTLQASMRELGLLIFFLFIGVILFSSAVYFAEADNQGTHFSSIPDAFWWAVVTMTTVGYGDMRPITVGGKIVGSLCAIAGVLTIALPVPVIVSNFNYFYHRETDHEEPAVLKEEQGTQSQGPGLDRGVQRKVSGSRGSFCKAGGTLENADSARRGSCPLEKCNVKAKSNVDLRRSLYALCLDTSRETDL

IC50 [1]: 0.24 µM
solubility [2]: 26 µg/mL (≈ 58.1 µM)
half-life [3]: 30 min
inhibition at 3 µM (CYP3A4): 53%
Compound: COc1ccc(CCN2C(=O)N(NS(C)(=O)=O)CC2c2ccc(OC(C)C)cc2)cc1 (configuration not stated)
IC50 [4]: 17 µM

IC50 [1]: 0.77 µM
solubility [2]: 43 µg/mL (≈ 99.2 µM)
half-life [3]: 17 min
inhibition at 3 µM (CYP3A4): 4%
Compound: CCOc1ccc(CCN2C(=O)N(NS(C)(=O)=O)C[C@@H]2c2ccc(OC)cc2)cc1

IC50 [1]: 0.1 µM
solubility [2]: 18 µg/mL (≈ 41.5 µM)
half-life [3]: 29 min
inhibition at 3 µM (CYP3A4): 84%
Compound: COc1ccc(CCCN2C(=O)N(NS(C)(=O)=O)C[C@@H]2c2ccc(OC)cc2)cc1
IC50 [4]: 14.1 µM

IC50 [1]: 0.6 µM
solubility [2]: 23 µg/mL (≈ 46.3 µM)
half-life [3]: 3 min
inhibition at 3 µM (CYP3A4): 90%
Compound: COc1ccc(CCN2C(=O)N(NS(=O)(=O)Cc3cccnc3)C[C@@H]2c2ccc(OC)cc2)cc1

IC50 [1]: 0.9 µM
solubility [2]: 100 µg/mL (≈ 229 µM)
half-life [3]: 13 min
inhibition at 3 µM (CYP3A4): 0%
Compound: COc1ccc(CCN2C(=O)N(NS(=O)(=O)CF)C[C@@H]2c2ccc(OC)cc2)cc1
IC50 [4]: 28.3 µM

IC50 [1]: 0.23 µM
solubility [2]: 100 µg/mL (≈ 225 µM)
half-life [3]: 21 min
inhibition at 3 µM (CYP3A4): 7%
Compound: COc1ccc(CCN2C(=O)N(NS(=O)(=O)CC#N)C[C@@H]2c2ccc(OC)cc2)cc1
IC50 [4]: 33 µM

IC50 [1]: 0.48 µM
clearance [6]: 23 mL/min/kg
solubility [2]: 65 µg/mL (≈ 155 µM)
IC50 [7]: 23.4 µM
AUC [8]: 1990 ng·h/mL
IC50 (Cytochrome P450 2C9): 47 µM
half-life [9]: 11 min
IC50 [10]: 1.41 µM
IC50 (Cytochrome P450 2D6): 180 µM
concentration (Canis familiaris [11]): 23 µM
half-life [12]: 102 min
half-life [3]: 30 min
inhibition at 3 µM (CYP3A4): 45%
Tmax [14]: 60 min
bioavailability [15]: 82%
Papp A→B [16]: 40 ×10⁻⁶ cm/s
Papp B→A [18]: 39 ×10⁻⁶ cm/s
IC50 [19]: 3.87 µM
concentration (Canis familiaris [20]): 4.6 µM
IC50 (Cytochrome P450 3A4): 37 µM
Cmax [23]: 469 ng/mL
half-life [24]: 72 min
Vd [25]: 2.2 L/kg
IC50 [26]: 2.66 µM
AUC [28]: 2410 ng·h/mL
fraction unbound [30]: 0.1
Compound: COc1ccc(CCN2C(=O)N(NS(C)(=O)=O)C[C@H]2c2ccc(OC)cc2)cc1
IC50 [5]: > 30 µM
IC50 [13]: > 30 µM
IC50 [4]: 15.1 µM
Activity (Canis familiaris [17]): 52%
Activity (Canis familiaris [21]): 17%
Activity (Canis familiaris [22]): 12%
Activity (Canis familiaris [27]): 55%
Activity (Canis familiaris [29]): 63%

IC50 [1]: 0.56 µM
solubility [2]: 15 µg/mL (≈ 34.6 µM)
half-life [3]: 12 min
inhibition at 3 µM (CYP3A4): 50%
Compound: COc1ccc(CCCN2C(=O)N(NS(C)(=O)=O)C[C@H]2c2ccc(OC)cc2)cc1
IC50 [4]: 14.3 µM
